# Assay outcomes as filed in PubChem BioAssay.
# KCNQ1 pot: human KCNQ1 channel potentiation or activation. P51787. hit rate 0.35% among 310,000. B-score at 10 µM. CHO-K1 KCNQ1, thallium flux FluxOR fluorescence; active compounds read high;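 active = fluorescence ratio B-score, a plate-corrected score, at least three library SD, with initial intensity B-score within 5 SD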
#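 Medium – assay buffer, equal DMSO in all wells · Material – CHO-K1 cell line with stable KCNQ1 potassium channel expression · Signal – kinetic FluxOR thallium fluorescence, 10-s 1-Hz baseline, 110-s post-stimulus read · Compound – single concentration per compound, DMSO matched to controls · Schedule – 37 °C overnight plating, 90-min dark dye load, 20-min compound pretreatment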
# KCNK9 inh: blocks the human KCNK9 two-pore domain potassium channel; Q9NPC2; HEK293 KCNK9, FluxOR thallium flux fluorescence; active compounds read low; B-score at 10 µM; hit rate 1.2% among 310,000;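 active = ratio B-score over 3 SD below the library mean, with starting fluorescence within 5 SD of its mean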;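 note: negative B-score means less thallium flux so channel inhibition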
# hERG rescue: hERG (human) protection from proarrhythmic block; hit rate 0.51% among 310,000; activation (rescue from dofetilide block), less the hit threshold, % at 10 µM; CHO-hERG, FluxOR thallium flux, dofetilide IC70 present; Q12809;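 active = activation above the mean of controls blocked by dofetilide plus 5 SD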;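 note: thallium influx through hERG after potassium depolarization seen as dye fluorescence rise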
# KCNK3 inh: human KCNK3 channel inhibition, primary screen. CHO-KCNK3 thallium flux, FluxOR fluorescence; active compounds read low. B-score at 10 µM. AID 602410. O14649. hit rate 0.84% among 340,000;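 active = B-score under library mean minus 4 SD, starting fluorescence ratio at most library mean plus 5 SD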;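 note: more negative B-score means stronger inhibition of thallium flux through KCNK3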
# Kir21 block: inhibitors of mouse Kir2.1 inward-rectifier potassium channel; P35561; HEK293-Kir2.1, FluxOR thallium flux fluorescence; active compounds read low; B-score at 10 µM; hit rate 0.85% among 310,000;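 active = fluorescence ratio B-score at or below minus 3 SD of library scores, with starting-brightness B-score within 2 SD, cut at about -4.2 in these data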;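 note: channel flux triggered by added potassium and thallium sulfate stimulus; B-score of peak minus minimum fluorescence over baseline after thallium stimulus; more negative B-score means stronger Kir2.1 block with less thallium influx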
# Target sequence (P35561 whole entry, looked up): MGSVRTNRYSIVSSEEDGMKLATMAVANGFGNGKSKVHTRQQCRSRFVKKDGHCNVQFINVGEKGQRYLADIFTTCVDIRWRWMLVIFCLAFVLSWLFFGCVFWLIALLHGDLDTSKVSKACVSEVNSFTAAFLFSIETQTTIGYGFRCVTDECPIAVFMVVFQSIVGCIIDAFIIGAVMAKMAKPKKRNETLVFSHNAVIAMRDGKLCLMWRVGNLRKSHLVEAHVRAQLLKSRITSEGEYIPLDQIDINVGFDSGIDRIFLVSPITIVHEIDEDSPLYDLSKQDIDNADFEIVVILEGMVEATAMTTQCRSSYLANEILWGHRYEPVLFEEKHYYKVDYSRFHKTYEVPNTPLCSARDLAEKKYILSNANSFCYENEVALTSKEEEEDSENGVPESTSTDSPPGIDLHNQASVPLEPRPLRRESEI
# KCNQ1 block: blocks the human KCNQ1 potassium channel; P51787; CHO-K1 KCNQ1, FluxOR thallium flux fluorescence; active compounds read high; B-score at 10 µM; hit rate 1.3% among 310,000; AID 2642;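 active = compounds whose thallium flux B-score, printed positive for inhibition, exceeds three library SD while starting fluorescence stays within three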;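 note: channel opened by potassium depolarization with thallium stimulus after 20 min compound exposure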
# KCNK9 inh conf: human KCNK9 inhibitor confirmation. shares compounds with KCNK9 inh. AID 492992. HEK293 KCNK9 cells, FluxOR thallium flux fluorescence. inhibition, % at 10 µM. hit rate 43% among 4,900;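 active = thallium signal inhibited by more than 5 SD of the compound-free buffer control wells, on both duplicate plates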
# Kir21 sel: tests whether KCNK9 modulators also affect mouse Kir2.1; shares compounds with KCNK9 inh; hit rate 4% among 4,900; Kir2.1 cells, FluxOR thallium flux fluorescence; inhibition, % at 10 µM;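 active = thallium signal drop more than 5 SD beyond the mean of the no-compound control wells, seen in both duplicate plates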;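 note: signal is fluorescence rise after thallium addition divided by baseline fluorescence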
# HEK293 Tl ctr: second check of KCNK9 modulator effects in non-induced HEK293 cells. shares compounds with KCNK9 inh. FluxOR thallium flux. inhibition, % at 10 µM. hit rate 40% among 4,900;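 active = thallium signal drop beyond 5 SD of the untreated control mean, on both duplicate plates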
# A number is an active result; 0 = inactive; - = not tested or not shown. Compounds with a hit are over-represented: about 3.7% of the library has one in this group of screens.
SMILES,KCNQ1 pot,KCNK9 inh,hERG rescue,KCNK3 inh,Kir21 block,KCNQ1 block,KCNK9 inh conf,Kir21 sel,HEK293 Tl ctr
Clc1ccc(-c2csc3ncnc(N4CCc5ccccc5C4)c23)cc1,0,-10,0,0,0,0,45%,0,40%
COc1ccc(COc2ccsc2C(=O)Nc2ccc(Cl)cc2)cc1,0,-9,0,0,0,0,44%,0,26%
COc1ccc(CN2CCC(CO)(Cc3ccccc3C(F)(F)F)CC2)c(F)c1,0,0,0,0,0,0,0,0,0
O=S(=O)(c1ccc(F)cc1)N1CC2CCCN2c2ccc(C(F)(F)F)cc21 (stereo not drawn),0,-12.6,0,0,0,0,29.5%,0,42.5%
COc1ccc(/C=N\NC(=O)c2ccc(=O)[nH]n2)cc1O,0,0,0,0,0,0,-,-,-
COc1ccccc1OCCOCCOc1ccc(C)cc1Br,0,0,0,0,0,0,0,0,0
Cc1ccc(-c2nn(C(C)(C)C)c3ncnc(NS(=O)(=O)c4ccc([N+](=O)[O-])cc4)c23)cc1,0,0,0,0,0,0,0,0,0
O=C1NCC(COCc2ccccc2)O1 (stereo not drawn),0,0,0,0,0,0,-,-,-
CCOC(=O)Cn1nc(-c2ccccc2)c2ccccc2c1=O,0,0,0,0,0,0,-,-,-
COc1ccccc1NC(=O)Cc1noc(CSc2cccc[n+]2[O-])n1,0,0,0,0,0,0,-,-,-
O=C(NCCCN1CCOCC1)/C(=C/c1cccs1)NC(=O)c1ccccc1,0,0,0,0,0,0,-,-,-
S=C1Cc2ccccc2N1,0,0,0,0,0,0,-,-,-
CCOC(=O)c1c(N)sc2c(OCC)c(Br)ccc12,0,0,0,0,0,0,-,-,-
Nc1ccccc1SSc1ccccc1N,0,0,0,0,0,0,-,-,-
COc1cc(NC(=O)CN2C(=O)NC(CC(C)C)C2=O)cc(OC)c1OC (stereo not drawn),-,-,-,0,-,-,-,-,-
Cc1cc2c(cc1C)C(c1ccccc1OC(C)C)CC(=O)N2 (stereo not drawn),0,0,0,0,0,0,-,-,-
CC1(C)CC(N=Cc2c(O)n(Cc3ccc4c(c3)OCO4)c(=O)c3ccccc23)CC(C)(C)N1,0,0,0,0,0,0,-,-,-
COc1ccccc1NS(=O)(=O)c1cc(NC(=O)C2CCC2)ccc1N1CCCCC1,0,-8.5,0,0,0,0,34%,0,26%
O=C(Nc1cccc(S(=O)(=O)N2CCCCCC2)c1)c1cc(=O)c2ccccc2o1,0,0,0,0,0,0,-,-,-
CS(=O)c1ccccc1-c1nc(-c2cccc(Cl)c2)no1 (stereo not drawn),0,0,0,0,0,0,-,-,-
Cc1occc1C(=O)N(C)Cc1nc(-c2ccc(Cl)cc2)no1,0,0,0,0,0,0,-,-,-
COc1ccccc1NCCC(=O)OCC(=O)Nc1cc([N+](=O)[O-])ccc1F,-,-,-,0,-,-,-,-,-
Cn1nc(C(F)(F)F)c(-c2cccc(C(F)(F)F)c2)c1NC(=O)CSCC(=O)O,0,0,0,0,0,0,-,-,-
COc1cc(CNC23CC4CC(CC(C4)C2)C3)ccc1OCc1ccccc1,0,0,0,0,0,0,-,-,-
COc1cc(C)c(Cl)cc1S(=O)(=O)NC1CC(C)(C)NC(C)(C)C1,0,0,0,-,0,0,-,-,-
SMILES,KCNQ1 pot,KCNK9 inh,hERG rescue,KCNK3 inh,Kir21 block,KCNQ1 block,KCNK9 inh conf,Kir21 sel,HEK293 Tl ctr
COc1ccc(CN(CC(=O)NCc2ccccc2)C(=O)CCC(=O)Nc2nccs2)cc1,0,0,0,0,0,0,-,-,-
Cc1ccc(C)n1-n1cnc2sc(-c3ccccc3)cc2c1=O,0,-14.1,0,0,0,0,44.0%,0,26.0%
CCc1ccc(N2C(=O)C(Cl)=C(N3CCOCC3)C2=O)cc1,0,0,0,0,0,0,-,-,-
CN(Cc1ccc(C(F)(F)F)cc1)C(=O)c1ccc(Oc2ccccc2)cc1,0,0,0,0,0,0,0,0,26%
Cc1ccn(CCC(=O)N2CCCC(CCC(=O)N3CCN(c4ccccn4)CC3)C2)n1 (stereo not drawn),0,0,0,0,0,0,-,-,-
CN1CCC(C(=O)N2CCCC(C(=O)c3ccc4c5c(cccc35)CC4)C2)CC1 (stereo not drawn),0,0,0,0,0,0,-,-,-
O=C(Nc1ccc(OCC(F)(F)C(F)F)c(C(F)(F)F)c1)c1ccccc1,0,0,0,0,0,0,-,-,-
COc1cccc(/C=C/C(=O)OCC(=O)NCC2CCCO2)c1OC (stereo not drawn),0,0,0,0,0,0,-,-,-
CCOc1ccc(NC(=O)c2ccc(N3CC4CC(C3)c3cccc(=O)n3C4)c(NC(=O)CCN3CCOCC3)c2)cc1 (stereo not drawn),0,0,0,0,0,0,-,-,-
O=C(Nc1ccccn1)c1ccc(Cl)c(S(=O)(=O)N2CCOCC2)c1,0,0,0,0,0,0,-,-,-
OCCNCc1cc(Br)ccc1OCc1ccccc1,0,0,0,0,0,0,-,-,-
C=CCc1ccc(OCCCCOc2ccc(C(=O)O)cc2)c(OC)c1,0,0,0,0,0,0,-,-,-
COC(=O)c1sccc1NC(=S)N1CC(C)CC(C)C1 (stereo not drawn),0,0,0,0,0,0,0,0,28%
COCCCN(C(=O)CCOc1ccccc1C)c1c(N)n(Cc2ccccc2)c(=O)[nH]c1=O,0,0,0,0,0,0,-,-,-
CN(Cc1cccc(Cl)c1Cl)C(=O)c1cccc(S(=O)(=O)N2CCN(Cc3ccccc3)CC2)c1,0,0,0,0,0,0,0,0,0
CSCCC(NC(=O)c1ccccc1Br)C(=O)NNC(=O)C1COc2ccccc2O1 (stereo not drawn),-,-,-,0,-,-,-,-,-
CCCCCc1ccc(-c2ccc(/C=C/C(N)=O)cc2)nc1,0,0,0,0,0,0,-,-,-
Cc1cc(C)n(-c2nc3ccccc3nc2N2CCN(C(=O)c3ccccc3)CC2)n1,0,0,0,0,0,0,0,0,0
c1ccc(CCN(Cc2ccccc2)Cc2nc(C3CC3)no2)cc1,0,-9.6,0,0,0,0,0,0,38%
Cc1cc(C2=NNC(=NC3CC3)SC2)c(C)n1-c1c(C)n(C)n(-c2ccccc2)c1=O,0,0,0,0,0,0,-,-,-
